Source: ChEMBL document CHEMBL5532693, “Design, synthesis and antimycobacterial activity of imidazo[1,5-a]quinolines and their zinc-complexes” (RSC Med Chem, 2024)
Values after ≈ are worked out from the molar mass of the structure shown.

Assays:
Calu-3 = assay: Cytotoxicity against human Calu-3 cells assessed as reduction in cell viability at 100 uM incubated for 48 hrs by CellTiter-Glo Luminescent Cell Viability assay; assay type: toxicity, cell-based; conditions: calu-3, 48 h
Procedure, shortened: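 Confluent Calu-3 cells in DMEM/F-12 GlutaMAX with 10% FCS and 1% penicillin/streptomycin, 37°C, 5% CO2. Compounds were dissolved in DMSO (10 mM stocks) and tested once at 100 μM final with 1% DMSO, in triplicate, for 48 h. ATP luminescence was normalized to the DMSO control (100%). Viability below 80% was classed as cytotoxic. Ionomycin 100 μM served as positive control.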

[1] = system: Mycobacterium tuberculosis; assay: Antibacterial activity against Mycobacterium tuberculosis H37Ra assessed as inhibition of bacterial growth incubated for 7 days by BacTiter-Glo reagent based assay; assay type: functional
Procedure, shortened: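 M. tuberculosis H37Ra pre-grown 14 days in 7H9 with palmitic acid, casitone, BSA, catalase and 0.2% glycerol (37°C, 180 rpm, 85% rH). Diluted to McFarland 1, then to 1 × 10⁶ cells/mL. Compounds were in DMSO. Plates were held 7 days microaerophilic at 37°C/5% CO₂, with ATP luminescence read-out. MIC was the lowest concentration giving ≥85% inhibition versus blank-normalised untreated growth.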

[2] = system: Mycobacterium tuberculosis; assay: Antibacterial activity against Mycobacterium tuberculosis; assay type: functional

Row | Compound | Activity (Calu-3) | MIC [2] | further results
1 | CN(C)c1ccccc1-c1nc(-c2ccccc2)n2c1ccc1ccccc12 | Toxic |  | 
2 | c1ccc(-c2nc(-c3ccccc3)n3c2ccc2ccccc23)cc1 | Non-Toxic |  | 
3 | c1ccc(-c2nc(-c3cccc4ccccc34)n3c2ccc2ccccc23)nc1 | Toxic |  | MIC ([1]; 168 h, time 7 day): 1 µM (≈ 0.371 µg/mL)
4 | c1ccc(-c2nc(-c3cc4ccccc4cn3)c3ccc4ccccc4n23)cc1 | Non-Toxic |  | MIC ([1]; 168 h, time 7 day): 0.5 µM (≈ 0.186 µg/mL)
5 | CCc1cc(C(N)=S)ccn1 [ETHIONAMIDE] |  | 10 µM (≈ 1.66 µg/mL) | 
6 | COc1ccccc1-c1nc(-c2ccccc2)n2c1ccc1ccccc12 | Non-Toxic |  | 
7 | NNC(=O)c1ccncc1 [ISONIAZID] |  | 0.3 µM (≈ 0.0411 µg/mL) | 
8 | c1ccc(-c2ccc(-c3nc(-c4ccccc4)n4c3ccc3ccccc34)nc2)cc1 | Non-Toxic |  | 
9 | c1ccc(-c2nc(-c3ccccn3)n3c2ccc2ccccc23)nc1 | Non-Toxic |  | MIC ([1]; 168 h, time 7 day): 6 µM (≈ 1.93 µg/mL)
10 | C[C@H]1COc2c(N3CCN(C)CC3)c(F)cc3c(=O)c(C(=O)O)cn1c23 [LEVOFLOXACIN ANHYDROUS] |  | 0.8 µM (≈ 0.289 µg/mL) | 
11 | COc1nc2ccc(Br)cc2cc1[C@@H](c1ccccc1)[C@@](O)(CCN(C)C)c1cccc2ccccc12 [BEDAQUILINE] |  | 0.03 µM (≈ 0.0167 µg/mL) | 
12 | c1ccc(-c2nc(-c3cccs3)c3ccc4ccccc4n23)cc1 | Non-Toxic |  | 
13 | GENTAMICIN |  |  | MIC ([1]; time 7.0 day): 4 µM
14 | c1ccc(-c2nc(-c3ccccn3)n3c2ccc2ccccc23)cc1 | Toxic |  | MIC ([1]; 168 h, time 7 day): 25 µM (≈ 8.03 µg/mL)
15 | c1ccc(N(c2ccccc2)c2nc(-c3ccccn3)c3ccc4ccccc4n23)cc1 | Non-Toxic |  | 
16 | NCC[C@H](O)C(=O)N[C@@H]1C[C@H](N)[C@@H](O[C@H]2O[C@H](CN)[C@@H](O)[C@H](O)[C@H]2O)[C@H](O)[C@H]1O[C@H]1O[C@H](CO)[C@@H](O)[C@H](N)[C@H]1O [AMIKACIN] |  | 0.4 µM (≈ 0.234 µg/mL) | 
17 | c1ccc(-c2nc(-c3ccccn3)c3ccc4ccccc4n23)cc1 | Toxic |  | 
18 | c1ccc(-c2nc(-c3ncccn3)c3ccc4ccccc4n23)cc1 | Toxic |  | 
19 | CC[C@@H](CO)NCCN[C@@H](CC)CO [ETHAMBUTOL] |  | 0.3 µM (≈ 0.0613 µg/mL) | 
